SKN-1 inh – C. elegans SKN-1 inhibition; C. elegans VP596 Pgst-4::GFP/RFP ratio, acrylamide-induced, 24 h; inhibition, % at 21.8 µM; 360,000 tested, 0.49% active;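 active = interference check ratio from 0.5 to 1.5 plus GFP to RFP signal ratio inhibition reaching or exceeding a fixed threshold, cut at about 30% in these data, passing the limit was not always enough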
ADAM17 inh – ADAM17 inhibition, QFRET primary screen. inhibition, % at 6.95 µM. AID 720648. recombinant ADAM17, EDANS/DABCYL FRET peptide cleavage. P78536. 370,000 tested, 0.83% active;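 active = inhibition above the mean of compounds lying between control limits plus 3 SD, set per campaign, cut at about 8.5% in these data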;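 also: 0% = DMSO-only wells as the low control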
Target sequence (P78536 215-824 limits assumed): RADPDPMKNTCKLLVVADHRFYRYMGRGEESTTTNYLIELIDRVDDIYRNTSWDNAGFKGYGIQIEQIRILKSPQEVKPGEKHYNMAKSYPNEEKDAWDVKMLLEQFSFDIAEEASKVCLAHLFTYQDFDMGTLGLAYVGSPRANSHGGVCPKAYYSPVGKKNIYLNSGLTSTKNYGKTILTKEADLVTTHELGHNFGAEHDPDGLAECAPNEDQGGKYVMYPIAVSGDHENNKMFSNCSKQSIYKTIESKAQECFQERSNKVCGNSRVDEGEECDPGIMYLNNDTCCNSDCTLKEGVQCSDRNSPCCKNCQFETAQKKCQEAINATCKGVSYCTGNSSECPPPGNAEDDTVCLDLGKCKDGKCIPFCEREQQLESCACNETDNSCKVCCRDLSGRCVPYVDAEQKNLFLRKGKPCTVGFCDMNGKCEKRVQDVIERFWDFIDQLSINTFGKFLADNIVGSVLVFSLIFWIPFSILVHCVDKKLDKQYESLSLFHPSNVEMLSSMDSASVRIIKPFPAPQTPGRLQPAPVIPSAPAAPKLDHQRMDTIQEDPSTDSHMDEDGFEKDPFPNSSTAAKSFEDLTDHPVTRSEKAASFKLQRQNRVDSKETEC
MT1-MMP act inh – inhibitors of human MT1-MMP activation; 360,000 tested, 0.061% active; HT1080 RFP-PRO-GFP cells, GFP/RFP ratio fluorescence, overnight; percent of plate control window, DMSO zero; GFP/RFP ratio change, % at 20 µM;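 active = GFP/RFP ratio change of at least 30% with cell ATP level not reduced by more than half and red fluorescence within 50% of control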
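Test system: HT1080 cells expressing an RFP-PRO-GFP fluorescent reporter construct / Compound dosing: single-point 20 µM compound, 1% DMSO / Schedule: cells overnight before dosing, compound overnight, 37 °C, 5% CO2 / Evaluation: GFP/RFP fluorescence ratio / Control set: DMSO and RFP-L50D-GFP cell wells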
MPTP block – blocks calcium-induced mitochondrial swelling | isolated mouse mitochondria, Ca2+ swelling absorbance, 30 min | inhibition, % at 10 µM | 360,000 tested, 1.4% active;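 active = inhibition of 50% or more, scaled per plate between neutral and stimulator controls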;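 also: 0% = DMSO wells given calcium and 100% = 1 mM EGTA wells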
ADAM10 inh – inhibits human ADAM10 | recombinant ADAM10, EDANS/DABCYL FRET peptide cleavage, 3 h | inhibition, % at 7 µM | 370,000 tested, 0.62% active | AID 720582;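 active = inhibition above a per-campaign cutoff equal to the mean of compounds falling between control-based bounds plus 3 SD, cut at about 20% in these data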;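 also: 0% = DMSO wells while the 100% control is not disclosed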
GRIN3A LBD mod – modulates the human NR3A ligand-binding domain. NR3A LBD differential scanning fluorimetry, Tm shift; 0% = protein alone, 100% = glycine-bound protein. Tm shift relative to glycine control, % at 25 µM. 340,000 tested, 2.5% active;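 active = melting temperature shift of at least 10% of the positive control shift, at one fixed dose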
Active calls of the source: *; i = inactive; nt = not tested or not shown. Most compounds without a hit are left out; they make up all but 4.7% or so of the library.

SMILES | SKN-1 inh | ADAM17 inh | MT1-MMP act inh | MPTP block | ADAM10 inh | GRIN3A LBD mod
Cc1cc(C)c(-c2cc(NC(=O)COC(=O)c3ccc(NC(=O)CC#N)cc3)n(-c3ccccc3)n2)cc1C | 2 | 0 | 1 | -2 | -3 | 27*
Cc1cc(C)nc(N2C(=O)CC(C(C)c3ccccc3)C2=O)n1 (centres undefined) | 37* | -6 | 0 | 0 | -4 | -2
CC(Oc1ccc(Br)cc1)C(=O)O/N=C(\N)c1ccncc1 (centres undefined) | 54* | 4 | 14 | 1 | 7 | 1
Cn1cccc1/C=C1\SC(=Nc2cccc(O)c2)NC1=O | 1 | 1 | -2 | 3 | 6 | 26*
COc1cc(OC)c(OC)cc1/C=N/n1c(-c2n[nH]c3c2CCC3)n[nH]c1=S | 12 | -18 | 5 | 1 | -8 | -1
Cc1cc(/C=C(\C#N)C(=O)Nc2ccc(F)cc2)c(C)n1-c1ccc(N2CCOCC2)c([N+](=O)[O-])c1 | 38* | 0 | 4 | 0 | 2 | -3
Cn1c(C=O)c(-c2ccc3c(c2)OCCO3)c2ccccc21 | 10 | -3 | 0 | -1 | -37 | -5
CCN1C(=O)c2ccc(C(=O)NCc3ccco3)cc2C1=O | 7 | -4 | -6 | 0 | 7 | 1
COc1ccc(Cl)cc1NC(=O)c1cc(-c2ccco2)on1 | 10 | -5 | -4 | -1 | -3 | 1
CCc1nc2ccc(C(=O)NCCOc3ccc(OC)cc3)cn2c1N(CC)Cc1cccc(Br)c1 | 4 | 6 | -6 | -1 | -105 | nt
N#Cc1cc(-c2ccccc2)cnc1Sc1ccc(Cl)cc1 | 26 | -6 | 0 | 5 | -20 | 0
Cc1cc(C)c(C#N)c(OCC(=O)Nc2ccccc2)n1 | 22 | nt | -3 | 0 | nt | -1
O=C(Nc1nc(-c2cc(F)ccc2F)cs1)c1ccccn1 | 38* | 0 | 2 | 1 | -11 | -2
CCNC(=O)COC(=O)C1CCN(S(=O)(=O)c2ccc3c(c2)OCCO3)CC1 | 11 | 1 | 3 | -1 | 11 | 7
CN(CC(=O)Nc1ccc(Cl)cc1)C(=O)c1ccc(S(=O)(=O)Nc2ccccc2)cc1 | -21 | 8 | 1 | 0 | -11 | -3
C(/C=C/c1ccccn1)=C\c1ccccc1 | 64* | -4 | -1 | 2 | -13 | 0
O=c1c2ccccc2oc2ccc(-c3ccc4cc[nH]c4c3)cc12 | 70* | nt | 11 | 0 | nt | 26*
Cc1ccc(NC(=O)CCS(=O)(=O)c2cc3[nH]c(=O)c(=O)[nH]c3cc2C)cc1 | 17 | -2 | 0 | 2 | -14 | 15*
CCOC(=O)C(C)C1(O)c2ccccc2-c2ncccc21 (centres undefined) | 37* | -5 | 6 | 0 | 5 | -3
O=c1/c(=C\c2cc([N+](=O)[O-])cc([N+](=O)[O-])c2O)sc2nc3ccccc3n12 | 11 | nt | -14 | 32 | nt | 31*
Cc1nc2c(cc1NC(=O)C(C)(C)C)nc(C)n2Cc1ccccc1 | 8 | 0 | -1 | 0 | 3 | -1
CC(C)N(CCNC(=O)c1ccc(CS(=O)(=O)c2c(Cl)cccc2Cl)o1)Cc1ccccc1 | 15 | -4 | -3 | -1 | 5 | -1
O=C(Nc1ccc2c(c1)CN(Cc1ccco1)CC2)C1CCCO1 (centres undefined) | 37* | 0 | -6 | -1 | 0 | 1
CCc1cccc(C)c1NC(=S)NCc1ccc2c(c1)cc(C)n2C | 97* | 5 | 50 | 25 | -2 | -5
CCN(CC)CCNC(=O)c1ccc2c(c1)NC(=O)c1ccccc1S2 | 17 | -4 | 0 | 0 | 1 | 0
SMILES | SKN-1 inh | ADAM17 inh | MT1-MMP act inh | MPTP block | ADAM10 inh | GRIN3A LBD mod
COc1ccccc1NC(=S)NCc1ccco1 | -21 | 0 | -2 | 1 | 2 | 0
COC(=O)[C@]1(Cc2ccccc2)N[C@H](CN(C)S(=O)(=O)c2ccc(C(C)(C)C)cc2)[C@@H]2C(=O)N(C)C(=O)[C@@H]21 | 4 | -3 | 1 | 1 | -12 | 15*
N#Cc1ccc(C(=O)Nc2cc(S(=O)(=O)Nc3ccc(Cl)cc3)ccc2N2CCCCC2)cc1 | 3 | -2 | -8 | 40 | -9 | 22*
COc1ccc(N(C)S(=O)(=O)c2cccc(C(=O)Nc3ccc(OC)nc3)c2)cc1 | nt | 2 | nt | nt | 7 | nt
CC(C)(C)OC(=O)NCCCCCNC(=O)c1nc[nH]c1C(=O)NCC(=O)OCc1ccccc1 | -5 | 5 | -5 | -1 | 14 | 0
CC(=O)N/C(=C\c1ccc(F)cc1)C(=O)NC(Cc1c[nH]c2ccccc12)C(=O)O (centres undefined) | 2 | 0 | -5 | -2 | -8 | 14*
CCOC(=O)c1sc(-c2ccc(Br)cc2)cc1N | 4 | -18 | -3 | 2 | -61 | 16*
CN(Cc1c(C(=O)N/N=C/c2c(F)cccc2Cl)nnn1-c1nonc1N)c1ccccc1 | -14 | 4 | 2 | -1 | 4 | 14*
Cc1cccc(-n2[nH]c(C)c(C=Nc3ccc4[nH]c(=O)[nH]c4c3)c2=O)c1 | -1 | -1 | 2 | -1 | 0 | 32*
O=C(COc1ccccc1Cl)NCCNC(=O)c1ccncc1 | 24 | -7 | 3 | 1 | -1 | -4
Cc1cc(C(=O)NCC(=O)Nc2c(C)cccc2C)c2ccccc2n1 | -2 | -3 | 2 | 2 | -9 | 0
COc1ccc(/C=N/Nc2ncnc3c2[nH]c2ccc(C)cc23)c(OC)c1OC | 2 | -7 | 7 | 11 | -25 | -3
COc1ccc(-c2cccc(NC(=O)c3ccco3)c2)nn1 | 21 | -3 | 4 | 0 | -2 | 43*
Cc1cc(NC(=O)c2ccc3c(c2)OCCO3)no1 | -8 | nt | -3 | -1 | nt | -1
CCOC(=O)/C(=N\Nc1cccc(Cl)c1)Sc1nnc(-c2ccc(OC)cc2)n1C | -1 | -3 | 2 | 0 | -2 | 13*
NS(=O)(=O)c1ccc(C(=O)Nc2ccc(-c3nc4cccnc4s3)cc2)cc1 | 6 | -44 | 6 | 2 | -127 | 30*
Oc1ccccc1C=NNc1nc2ccccc2s1 | 6 | -4 | 6 | 20 | -15 | 31*
O=C1CCC(C(=O)OCC(=O)C23CC4CC(CC(C4)C2)C3)N1 (centres undefined) | 8 | -4 | 1 | -1 | -7 | 0
COc1ccc(NC(=O)CSCc2ccc(C)cc2)cc1 | 13 | -2 | 1 | 3 | 0 | 1
Cc1cc(C)c(OCC(=O)N(Cc2ccc(N(C)C)cc2)C2CCS(=O)(=O)C2)c(C)c1 (centres undefined) | -1 | -2 | -2 | 2 | 6 | 1
Cc1cccc(NC(=O)c2ccc(-c3ccccc3[N+](=O)[O-])o2)c1 | 10 | 1 | 2 | 0 | 7 | 27*
COc1ccccc1NC(=O)NNC(=O)c1ccncc1 | 6 | -3 | 1 | -2 | -8 | 0
COc1cc(O)ccc1/C=N/NC(=O)c1ccc([N+](=O)[O-])cc1 | 9 | 2 | 3 | 0 | -1 | 2
CC(C)c1c(C(=O)N/N=C/c2ccccc2OCc2c(F)cccc2Cl)nnn1-c1nonc1N | -8 | -2 | -7 | 0 | 1 | 13*

From PubChem
